Data: ChEMBL document CHEMBL1944515 (J Med Chem, 2012)
Calls of active or inactive are those of the source. No cut-off for these calls is given here.

Key:
LoVo [1] = experiment: Cytotoxicity against human doxorubicin-resistant LoVo cells after 72 hrs by MTT assay; type: functional, cell-based
Method in brief: (§1)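 Cells seeded at 8 × 10^3 per well and left 18 h at 37 °C, 5% CO2, then given fresh medium with compound at a range of concentrations for 72 h; DMSO at most 0.25% final. Viability read by MTT relative to 0.25% DMSO-treated cells. […] LoVoDoxo kept in Ham's F12 with 0.1 μg/mL doxorubicin; A549-T12 kept in DMEM with 12 nM paclitaxel.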

MCF7 = experiment: Cytotoxicity against human MCF7 cells after 72 hrs by MTT assay; type: functional, cell-based; details: MCF7, 72 h
HeLa [2] = experiment: Induction of cell cycle arrest in human HeLa cells assessed as decrease in S phase cells at 15 to 250 nM after 24 hrs by flow cytometry; type: functional, cell-based
Method in brief: (§2)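 5 × 10^5 exponentially growing HeLa cells were treated with 15–250 nM for 24 h, fixed in ice-cold 70% ethanol, then treated with lysis buffer containing RNase A and 0.1% Triton X-100. PI staining of DNA content, read by flow cytometry. Mean ± SEM of three independent experiments.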

Bos taurus = species on record: Bos taurus; experiment: Displacement of [3H]colchicine from bovine tubulin at 5 uM by DEAE-cellulose filter method
Method in brief: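 Inhibition of [3H]colchicine binding was measured in mixtures of 1 μM tubulin, 5 μM [3H]colchicine and 5 μM test compound. Results are percent inhibition of binding.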

HeLa [3] = experiment: Induction of mitochondrial depolarization in human HeLa cells after 24 to 48 hrs by JC1-based fluorescent staining; type: functional, cell-based
Method in brief: (§3)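 Mitochondrial membrane potential in HeLa cells after 24 or 48 h incubation, measured with the JC-1 dye by flow cytometry. Aggregates read as red (590 nm) and monomers as 530 nm; output is the percentage of depolarized cells. Mean ± SEM of three independent experiments.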

HeLa [4] = experiment: Induction of apoptosis in human HeLa cells assessed as increase in annexin-V positive apoptotic cells at 50 to 100 nM by FITC conjugated annexin-V/PI staining-based flow cytometry; type: functional, cell-based; details: TDE = time-dependent effect
Method in brief: (§4)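 Flow cytometry of HeLa cells after 24 or 48 h exposure, double-stained with annexin-V-FITC and propidium iodide. Excitation at 488 nm, emission at 525 nm (FITC) and 585 nm (PI). Quadrants scored as live, early apoptotic, late apoptotic or necrotic cells.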

CCRF-CEM [5] = experiment: Cytotoxicity against human CEM cells after 72 hrs by MTT assay; type: functional, cell-based; method in brief: as §1
HeLa [6] = experiment: Induction of ROS production in human HeLa cells at 50 to 100 nM after 24 to 48 hrs by H2-DCFDA staining-based flow cytometry; type: functional, cell-based
Method in brief: (§5)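 HeLa cells were exposed for 24 or 48 h, then stained with hydroethidine or H2-DCFDA for ROS and read by flow cytometry. DMSO ≤0.25%. Mean ± SEM of three independent experiments.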

[7] = Inhibition of bovine tubulin polymerisation after 20 mins by turbidimetric analysis; parameters: species or system Bos taurus
Method in brief: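 Bovine brain tubulin at 10 μM was preincubated with varying compound concentrations in glutamate buffer at 30 °C, cooled to 0 °C, and 0.4 mM GTP added. Samples were warmed to 30 °C and assembly followed by turbidity at 350 nm.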

HT-29 = experiment: Cytotoxicity against human HT-29 cells after 72 hrs by MTT assay; type: functional, cell-based; details: HT-29, 72 h
Jurkat = experiment: Cytotoxicity against human Jurkat cells after 72 hrs by MTT assay; type: functional, cell-based
Method in brief: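 8 × 10^3 cells/well were preincubated 18 h at 37 °C, 5% CO2, then given graded concentrations for 72 h, with final DMSO not above 0.25%. Viability was read by MTT. […] Mean ± SE from at least three experiments.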

HL-60 = experiment: Cytotoxicity against human HL60 cells after 72 hrs by MTT assay; type: functional, cell-based; details: HL-60, 72 h
A549 [8] = experiment: Cytotoxicity against human A549 cells after 72 hrs by MTT assay; type: functional, cell-based; details: A549, 72 h
LoVo [9] = experiment: Resistance ratio of IC50 for human doxorubicin-resistant LoVo cells to human LoVo cells; type: functional
[10] = Cytotoxicity against human CEM/VBL100 cells after 72 hrs by MTT assay; type: functional, cell-based; details: CEM/VBL100, 72 h; method in brief: as §1
HeLa [11] = experiment: Induction of cell cycle arrest in human HeLa cells assessed as increase in G2/M phase cells after 24 hrs by flow cytometry; type: functional, cell-based; method in brief: as §2
HeLa [12] = experiment: Induction of cell cycle arrest in human HeLa cells assessed as increase in G2/M phase cells at 30 nM after 24 hrs by flow cytometry; type: functional, cell-based; method in brief: as §2
[13] = Cytotoxicity against human A549-T12 cells after 72 hrs by MTT assay; type: functional, cell-based; details: A549, 72 h; method in brief: as §1
A549 [14] = experiment: Resistance ratio of IC50 for human A549-T12 cells to IC50 for human A549 cells; type: functional
HeLa [15] = experiment: Induction of ROS production in human HeLa cells at 50 to 100 nM after 24 to 48 hrs by HE staining-based flow cytometry; type: functional, cell-based; method in brief: as §5
LoVo [16] = experiment: Cytotoxicity against human LoVo cells after 72 hrs by MTT assay; type: functional, cell-based; method in brief: as §1
HeLa [17] = experiment: Cytotoxicity against human HeLa cells after 72 hrs by MTT assay; type: functional, cell-based
HeLa [18] = experiment: Induction of apoptosis in human HeLa cells assessed as increase in annexin-V positive apoptotic cells after 24 to 48 hrs by FITC conjugated annexin-V/PI staining-based flow cytometry; type: functional, cell-based; method in brief: as §4
CCRF-CEM [19] = experiment: Resistance ratio of IC50 for human CEM/VBL100 cells to IC50 for human CEM cells; type: functional
HeLa [20] = experiment: Induction of cell cycle arrest in human HeLa cells assessed as G2/M phase cells at 60 nM after 24 hrs by flow cytometry; type: functional
Method in brief: (§6)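 Exponentially growing HeLa cells (5 × 10^5) were treated 24 h at 15–250 nM. Cells were fixed in ice-cold 70% ethanol, lysed with RNase A/0.1% Triton X-100 buffer and stained with propidium iodide. DNA content was measured by flow cytometry to score G2/M fraction. Mean ± SEM of three independent experiments.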

HeLa [21] = experiment: Induction of cell cycle arrest in human HeLa cells assessed as decrease in G1 phase cells at 15 to 250 nM after 24 hrs by flow cytometry; type: functional, cell-based; method in brief: as §2
HeLa [22] = experiment: Induction of mitochondrial depolarization in human HeLa cells at 50 to 100 nM by JC1-based fluorescent staining; type: functional, cell-based; details: TDE = time-dependent effect; method in brief: as §3
[23] = Inhibition of tubulin polymerization
Method in brief: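 Bovine brain tubulin at 10 μM in glutamate buffer was preincubated with compound at varying concentrations at 30 °C, then cooled to 0 °C. GTP was added to 0.4 mM and the mixture rewarmed to 30 °C. Assembly was followed by turbidity at 350 nm.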

HeLa [24] = experiment: Induction of cell cycle arrest in human HeLa cells assessed as increase in G2/M phase cells at 15 to 250 nM after 24 hrs by flow cytometry; type: functional, cell-based; method in brief: as §6

SMILES	IC50 (MCF7) [nM]	inhibition (Bos taurus) [%]	IC50 [7] [nM]	IC50 (HT-29) [nM]	IC50 (Jurkat) [nM]	IC50 (HL-60) [nM]	IC50 (A549 [8]) [nM]	IC50 (HeLa [17]) [nM]	other results
CCOc1ccc(-n2nnnc2-c2cc(OC)c(OC)c(OC)c2)cc1	2.8	71	2000	3.1	0.26	0.7	7.4	0.3	IC50 (LoVo [1]): 96.9 nM; Activity (HeLa [2]): Active; Activity (HeLa [3]): Dose-dependent effect; Activity (HeLa [4]): tde; IC50 (CCRF-CEM [5]): 3.8 nM; Activity (HeLa [6]): Active; Ratio IC50 (LoVo [9]): 0.8; IC50 [10]: 0.5 nM; Activity (HeLa [11]): Dose-dependent effect; Activity (HeLa [12]): Active; IC50 [13]: 4.2 nM; Ratio IC50 (A549 [14]): 0.6; Activity (HeLa [15]): Active; IC50 (LoVo [16]): 118 nM; Activity (HeLa [18]): Dose-dependent effect; Ratio IC50 (CCRF-CEM [19]): 0.1; Activity (HeLa [20]): >80%; Activity (HeLa [21]): Active; Activity (HeLa [22]): tde
COc1ccc(-c2nnnn2-c2cc(OC)c(OC)c(OC)c2)cc1N									IC50 [23]: 2000 nM
COc1ccc(-n2nnnc2-c2cc(OC)c(OC)c(OC)c2)cc1	27.1	70	2100	265	209	40.3	> 10000	952	
COc1ccc(-c2nnnn2-c2cc(OC)c(OC)c(OC)c2)cc1OC	2720			355	345	488	3570	259	
CCCOc1ccc(-c2nnnn2-c2cc(OC)c(OC)c(OC)c2)cc1	66.2	46	3100	105	47	43.3	495	11.1	
CCc1ccc(-c2nnnn2-c2cc(OC)c(OC)c(OC)c2)cc1	12.6	47	3700	182	55.1	53.1	3380	29	
CCCCOc1ccc(-c2nnnn2-c2cc(OC)c(OC)c(OC)c2)cc1	> 10000			> 10000	> 10000	> 10000	> 10000	> 10000	
COc1ccc(-c2nnnn2-c2cc(OC)c(OC)c(OC)c2)cc1F	29.7	60	2100	2.7	1.3	7.3	332	2.8	
COc1ccc(-c2nnnn2-c2cc(OC)c(OC)c(OC)c2)cc1	38.5	54	2500	4.6	2.6	2.9	222	2.6	
COc1cc(-c2nnnn2-c2cc(OC)c(OC)c(OC)c2)cc(OC)c1OC	> 10000			> 10000	> 10000	> 10000	> 10000	> 10000	
COc1cc(-n2nnnc2-c2ccccc2)cc(OC)c1OC	> 10000			> 10000	3.8	903	> 10000	4100	
CCOc1ccc(-c2nnnn2-c2cc(OC)c(OC)c(OC)c2)cc1Cl	1.8	58	2000	1.6	0.23	0.8	28.8	2.6	IC50 (LoVo [1]): 15.7 nM; IC50 (CCRF-CEM [5]): 0.7 nM; Ratio IC50 (LoVo [9]): 1.3; IC50 [10]: 0.7 nM; Activity (HeLa [24]): Active; IC50 [13]: 31.5 nM; Ratio IC50 (A549 [14]): 1.1; IC50 (LoVo [16]): 12.5 nM; Ratio IC50 (CCRF-CEM [19]): 1
COc1ccc(-c2nnnn2-c2cc(OC)c(OC)c(OC)c2)cc1Cl	25.2	50	3500	35.9	10	3.6	402	2.3	
COc1ccc(-c2nnnn2-c2cc(OC)c(OC)c(OC)c2)cc1C	15.4	59	2500	5.6	4.1	2	37.7	2.1	
COc1cc(-n2nnnc2-c2ccc(C)cc2)cc(OC)c1OC	1780			673	222	329	3420	255	
CCOc1ccc(-c2ncnn2-c2cc(OC)c(OC)c(OC)c2)cc1		86	760						
COc1cc(-n2nnnc2-c2cccs2)cc(OC)c1OC	> 10000			> 10000	> 10000	> 10000	> 10000	> 10000	
COc1cc(-n2nnnc2-c2ccc(C(C)=O)cc2)cc(OC)c1OC	> 10000			6030	325	596	> 10000	648	
CCCCCOc1ccc(-c2nnnn2-c2cc(OC)c(OC)c(OC)c2)cc1	> 10000			> 10000	> 10000	> 10000	> 10000	6400	
